Experimental data published in ChEMBL document CHEMBL4513216, “Probing the Open Global Health Chemical Diversity Library for Multistage-Active Starting Points for Next-Generation Antimalarials” (ACS Infect Dis, 2020).

Test: Toxicity liver stage against HepG2, at 10uM
Assay type: cell-based
Parameters: test concentration 10 uM, cell line HepG2-A16-CD81EGFP
Conditions: human, HepG2-A16-CD81EGFP cells; read-out: INHIBITION
Method in brief: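 Uninfected HepG2-A16-CD81EGFP cells, 3 × 10^3 per well, 1536-well, plated on prespotted compound at 10 μM final, parasite-free screening media added to match infected plates; puromycin 10 μM positive, DMSO 0.5% negative; run in parallel with 48 h PbLuc assay at 37 °C, 5% CO2; viability by CellTiter-Glo luminescence, normalized to controls.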

| Compound | cytotoxicity at 10 µM [%] |
| --- | --- |
| Cc1nnc(NCc2cccc(OCC3CCCO3)c2)c(C#N)c1C (stereo not given) | -33.8 |
| COc1ccc(CNC[C@H]2COCc3nc4cc(F)ccc4n32)cn1 | 0.734 |
| CCS(=O)(=O)c1ccc2oc([C@H]3CCN(Cc4ccncc4)C3)nc2c1 | 23.7 |
| O=C1CO[C@H]2CN(S(=O)(=O)c3ccccc3)C[C@H]2N1Cc1ccccn1 | -1.11 |
| Cc1ccc(-c2noc(C(C)NS(C)(=O)=O)n2)cc1 (stereo not given) | -9.24 |
| COc1cccc(CN2CCCC2c2cccc(F)c2)c1OC (stereo not given) | 6.01 |
| N#Cc1cnc(N2CCC3(CC2)OCCO3)nc1N | 3.51 |
| CN(C)CCN(C)c1cc(N2CCN(c3ccccn3)CC2)ncn1 | 1.23 |
| O=C(CCC(=O)N1CCc2[nH]c3ccccc3c2C1)NCc1ccco1 | 3.59 |
| CC(C)CCNC(=O)c1ccc2c(=O)n(-c3ccccc3)cnc2c1 | -4.65 |
| CN1C(=O)c2cccc(NC(=O)c3cccc(S(C)(=O)=O)c3)c2C1=O | -7.75 |
| O=C(NCC(F)(F)F)C1CN(C(=O)c2cnccn2)C1 | 2.24 |
| O=C(N1CCCC1)N1C[C@@H]2CCNC[C@@H]21 | 0.375 |
| CN(C)C(=O)C1CCC2(CCN(Cc3ccc4ccccc4n3)CC2)O1 (stereo not given) | 5.09 |
| Cc1csc(CN2CCC[C@]3(C[C@H](OCC4CC4)CO3)C2)n1 | -141 |
| Cc1nc(CN2C[C@@H]3CN(C(=O)c4ccoc4C)C[C@@H]3C2)cs1 | -144 |
| O=C(NCc1cnc2n1CCN(c1ncc(F)cn1)CC2)C1CCC1 | -0.881 |
| O=C(c1ccnn1COc1ccc(Cl)cc1)N1CCCC1 | -2.34 |
| CCc1oc2ccc(NS(=O)(=O)CC)cc2c1C(=O)OC | 5.05 |
| O=C(c1cc(C2CC2)on1)N1C[C@H]2CC[C@](O)(c3ccc(F)cc3)[C@H]2C1 | 3.94 |
| COc1cccc(F)c1CN1CCC(c2nccc(C)n2)C1 (stereo not given) | 5.29 |
| Cc1cncnc1C1CCN(C(=O)C2(C)CCCCN2C)CC1 (stereo not given) | 1.06 |

| Compound | cytotoxicity at 10 µM [%] |
| --- | --- |
| Cc1nccc(N(C)Cc2ncc(-c3ccccc3C(=O)O)s2)n1 | 1.31 |
| O=C(Cc1cccnc1)N1CCC(c2nnc(-c3ccccn3)o2)CC1 | 0.91 |
| Cc1ccc(CC2COCCN(S(=O)(=O)c3ccccc3)C2)nc1 (stereo not given) | -4.48 |
| O=C(Cc1ccccc1)NCc1ncc(-c2ccccc2C(=O)O)cn1 | -1.89 |
| Cc1n[nH]c(C)c1S(=O)(=O)N1CCC(Oc2ccccc2F)CC1 | 1.22 |
| CNC(=O)C1CCCN(C(=O)c2ccccc2-n2cc(CN)cn2)C1 (stereo not given) | -2.3 |
| Cc1c(CN2CCCC2(C)C(=O)NC2CCCC2)cnn1C (stereo not given) | 1.05 |
| Cc1cc2n(n1)[C@@H](C(F)(F)F)C[C@@H](C1CCCN(C(=O)C(C)C)C1)N2 (stereo not given in full) | -22.1 |
| C[C@@H]1C[C@H](C(F)(F)F)n2nc(C3CCN(S(C)(=O)=O)CC3)cc2N1 | -16.9 |
| O=S1(=O)NC(C2CCN(Cc3ccncc3)CC2)Nc2ccccc21 (stereo not given) | -19.3 |
| CC(C)(C)NC(=O)N1CCC(NC(=O)Cc2cccnc2)CC1 | 0.355 |
| CNC(=O)Cn1ccc2ccc(NC(=O)C(C)C)cc21 | 0.153 |
| O=C(COCCOc1ccccc1)NC1CCN(c2ncccn2)CC1 | -4.9 |
| CCc1nnc2n1CCN(C(C(N)=O)c1ccc(F)cc1)C2 (stereo not given) | -8.13 |
| CC1Oc2c(cccc2C(=O)N2CCCCCC2)NC1=O (stereo not given) | -6.81 |
| Cn1nnnc1SCC1(O)CCCCC1 | 1.06 |
| O=C1CCN(C(=O)NCCc2c[nH]c3ccc(Cl)cc23)CCN1 | 4.26 |
| CCC(=O)NC1CCCN(c2cncc(OCc3ccccc3)n2)C1 (stereo not given) | -2.08 |
| COc1ccc(C(C)NCCc2ccc(NC(C)=O)cc2)c(OC)c1 (stereo not given) | 4.49 |
| O=C(Cn1cccnc1=O)NCc1cccnc1OCC(F)(F)F | -11.9 |
| COc1ccc(S(=O)(=O)Nc2cccnc2-n2cncn2)cc1C | -6.87 |
| CN(Cc1ccc(C(N)=O)cc1)c1ccc(C(F)(F)F)cn1 | 7.98 |

| Compound | cytotoxicity at 10 µM [%] |
| --- | --- |
| CCc1n[nH]c(C2CN(C(=O)CCOCC(F)(F)F)CCO2)n1 (stereo not given) | 10.4 |
| CCn1ncc2c1CCCC2NCc1ccc2c(c1)OCCO2 (stereo not given) | -9.12 |
| CC(C)N(CC(N)=O)C(=O)c1cc(F)ccc1N1CCN(C)CC1 | 7.66 |
| CC(C)c1nnc(NC(=O)N2CCN(C)CC2c2ccccc2)s1 (stereo not given) | -11.6 |
| O=C(Nc1cccn(CC(F)(F)F)c1=O)c1ccc(F)cc1 | 14.3 |
| CC(C)CC(CC(C)C)NC(=O)c1ccn(C)c(=O)c1 | -0.717 |
| C=C(C)CN(CC)Cc1nc(C(C)(C)C)no1 | -4.57 |
| CC(C)c1cccc(-n2cc(O)c(C(=O)NCCCn3cccn3)n2)c1 | -1.59 |
| CN(Cc1nnn(CC2CC2)n1)C(=O)c1ccccc1 | 0.889 |
| O=C(CCNS(=O)(=O)c1ccccc1)NCc1ccoc1 | -0.886 |
| CC(O)CN1CCN(C(=O)CN(C)c2ccc(Cl)cn2)CC1 (stereo not given) | -1.95 |
| CCc1n[nH]c(C2CN(CC(=O)NCCc3ccsc3)CCO2)n1 (stereo not given) | -11 |
| CCN(CC)C(=O)c1ccc(NC(=O)CNc2ccc(Br)cc2F)cc1 | 4.52 |
| CC(C)OC[C@H]1CCC[C@]12CN(S(=O)(=O)c1cn(C)cn1)CCO2 | 5.19 |
| Cc1cc(N(C)CCC(O)c2ccccc2)n2nccc2n1 (stereo not given) | -2.84 |
| O=C(Nc1cnn(CC(=O)N2CCCCO2)c1)c1ccsc1 | -1.23 |
| CC(C)(CN1CCC(Cc2cccc(C(=O)O)c2)C1)N1CCOCC1 (stereo not given) | 3.98 |
| CC(O)C(=O)N1CCC(c2[nH]ncc2-c2ccccc2)CC1 (stereo not given) | -2 |
| Cc1nccc(N2CCCC(c3nnc(Cn4ccnc4C)n3C)C2)n1 (stereo not given) | -2.04 |
| COc1ccccc1OC1CN(C(=O)Cc2c(C)nc(N)nc2C)C1 | 0.866 |
| COCC(=O)N1CCc2[nH]nc(-c3ccc4c(c3)OCO4)c2C1 | -137 |
| Cc1cc(S(=O)(=O)N2C[C@H](C3CC3)[C@@H](N)C2)c(C)s1 | -2.36 |

| Compound | cytotoxicity at 10 µM [%] |
| --- | --- |
| O=C(O)CC1COCCN1C(=O)C1(c2ccc(Cl)cc2)CCC1 (stereo not given) | -17.8 |
| COC(=O)N1CCC(c2nnc(Cn3ccnc3)n2C)CC1 | -110 |
| Cc1c(CN2CCc3[nH]cnc3C2C(=O)O)[nH]c2ccc(F)cc12 (stereo not given) | -4.23 |
| CN(C)c1ccc(C2CC(=O)Nc3c2cnn3Cc2ccco2)cc1 (stereo not given) | -3.08 |
| COc1ccc(OC)c2c(C)cc(N(CCO)CCO)nc12 | -114 |
| CC(=O)N1C[C@H]2CNC[C@@]2(C(=O)NCCOc2ccccc2F)C1 | 2.8 |
| CCc1cc(CN(C)Cc2nc(-c3sccc3C)oc2C)on1 | -3.81 |
| O=C(Cn1nc2ccccc2n1)N1CCCn2cncc2C1 | 1.87 |
| Cc1nc(N)nc(C)c1CC(=O)N1CCC2(CC1)OCCCC2O (stereo not given) | -1.8 |
| O=C1CCCc2cc(S(=O)(=O)NCc3ccccn3)ccc2N1 | 2.41 |
| c1ccc(Cc2noc(CN3CCCC3Cn3cccn3)n2)cc1 (stereo not given) | -2.57 |
| CCC(O)CN1CCN(C(=O)c2cc3ccccc3n2CC)CC1 (stereo not given) | -0.579 |
| Cc1ncc2c(n1)CN(CC(=O)Nc1c(C)nn(C)c1C)CC2 | -11.1 |
| Cc1nc(CN(C)C2CCN(CC3CCOCC3)C2)no1 (stereo not given) | -4.68 |
| CCn1cnnc1CNC(=O)Cc1ccc2c(c1)OCCO2 | -3.27 |
| CCc1n[nH]c(C2CN(C(=O)c3cnc(C)cn3)CCO2)n1 (stereo not given) | -2.9 |
| COC(=O)c1cccn1C1CCN(CCN2C(=O)CCC2=O)CC1 | 0.207 |
| Cc1c(C(=O)N2CCCC(n3cncn3)C2)cnn1C (stereo not given) | -9.84 |
| Nc1nc(CN2CCOC(Cn3cccn3)C2)nc2ccccc12 (stereo not given) | -20.4 |
| CCCn1nc2c(cc1=O)CN(Cc1nnc(C3CC3)o1)CC2 | 2.11 |
| CCc1nnc2n1CCN(C(=O)c1cc3ccc(F)cc3nc1C)C2 | -9.37 |
| Cc1ccc(OCC(=O)NS(=O)(=O)c2cccnc2)cc1C | 4.36 |

| Compound | cytotoxicity at 10 µM [%] |
| --- | --- |
| CC(C)Cc1noc(CN2CCOCC2)n1 | -2.27 |
| Cc1cnn(CCNCc2csc(-c3cccs3)n2)c1 | -9.91 |
| O=C(CCCc1nnc(-c2ccccc2)o1)N1CCN(CCO)CC1 | -6.31 |
| Cc1n[nH]c(C)c1NC(=O)CN1CCc2c(nc(C3CC3)n2C)C1 | -3.15 |
| CCN(Cc1ccc2c(c1)OCCO2)C(=O)NC(C)Cn1ccnc1 (stereo not given) | -2.79 |
| COCc1ccccc1CNc1cc(N2CCCC2CO)ncn1 (stereo not given) | -1.81 |
| Cc1nn(C)c(Cl)c1CNCc1ccc(OCC(N)=O)cc1 | 1.08 |
| CCc1cccc(NS(=O)(=O)c2cc3c(c(C(=O)O)c2)OCCO3)c1 | 2.89 |
| CC(NC(=O)NCCCN(C)S(C)(=O)=O)c1ccncc1 (stereo not given) | -0.409 |
| O=C(CCc1nccs1)N1CCN(c2cccnn2)CC1 | -2.84 |
| Cc1n[nH]c(C)c1NC(=O)CN1CCn2c(nnc2C(C)C)C1 | -1.03 |
| Cc1nc(O)cc(C2(C)CCCNC2)n1 (stereo not given) | 2.98 |
| Cc1cc(C[C@@H]2COC[C@H]2NCc2ccc(C)c(C)c2)on1 | 8.1 |
| O=C(Nc1cccnc1)[C@H]1CO[C@H]2CCNC[C@H]2C1 | 9.24 |
| O=C(O)[C@]12CCCN(Cc3ccsc3)C[C@H]1CN(c1ccccn1)C2 | -139 |
| CCn1nc(C)cc1C(=O)N1C[C@@H]2C[C@@H](C)O[C@@H]2C1 | 5.53 |
| CC(C)C(=O)N1CC2(CCN(CC(C)(C)C)CC2)C1 | -5.28 |
| O=C(C1CCC2(CCN(CC3CCOCC3)CC2)O1)N1CCCC1 (stereo not given) | 1.91 |
| Cc1csc2nc3n(c(=O)c12)CCN(Cc1ccccn1)CC3 | -18.2 |
| O=S(=O)(C1CC1)N1CCOC2(CCCN(Cc3ccccn3)C2)C1 (stereo not given) | -0.78 |
| O=C(NCc1ccc(Cl)cc1)C1=NOC2(CCNC2)C1 (stereo not given) | -4.21 |
| c1ccc(CO[C@@H]2CO[C@@]3(CCN(Cc4ccccn4)C3)C2)nc1 | -9.62 |
